Measured values collected from several papers.
Target: Activated CDC42 kinase 1 (TNK2, Homo sapiens, UniProt Q07912)

SMILES	assay	conditions	remaining binding
CCN(CC)Cc1cc(Nc2ccnc3cc(Cl)ccc23)ccc1O	cell-free assay, competition with immobilised ligand	10 µM	100%
COc1cccc(CNC(=O)c2nc3scc(COCc4ccc(C(=O)O)cc4)c3c(=O)[nH]2)c1	cell-free assay, competition with immobilised ligand	1 µM	89.6%
CCN(CC)CCNC(=O)c1c(C)[nH]c(/C=C2\C(=O)Nc3ccc(F)cc32)c1C	cell-free assay, competition with immobilised ligand	0.1 µM	93%
F[C@@H]1CCN(c2nccc(-c3cnn4ncccc34)n2)C1	binding	1 µM	79%
O=C(NS(=O)(=O)c1ccc(NCC2CCOCC2)c([N+](=O)[O-])c1)c1ccc(N2CCN(Cc3ccc(C(F)(F)F)cc3-c3ccc(Cl)cc3)CC2)cc1Oc1cnc2[nH]ccc2c1	cell-free assay, competition with immobilised ligand	1 µM	100%
CNC(=O)c1cc(Oc2ccc(NC(=O)Nc3ccc(Cl)c(C(F)(F)F)c3)cc2)ccn1	cell-free assay, competition with immobilised ligand	0.1 µM	100%
N[C@H]1CCN(c2nccc(-c3cnn4ncccc34)n2)C1	binding	1 µM	77%
O=C(NCCCN1CCOCC1)c1ccc(Nc2nccc(-c3cc4ccccc4s3)n2)cc1	binding, competition with immobilised ligand	1 µM	63%
CN(CCCC(F)(F)F)c1nccc(-c2cnn3ncccc23)n1	binding	1 µM	83%
O=C(Nc1c[nH]nc1C(=O)NC1CCNCC1)c1cc(F)cc(F)c1	binding, competition with immobilised ligand	1 µM	100%
FC(F)(F)Oc1cccc(-c2cnc3ccc(-c4ccncc4)nn23)c1	binding, competition with immobilised ligand	5 µM	79%
COc1ccnn2ncc(-c3ccnc(N(C)C)n3)c12	binding	1 µM	100%
O=C(c1ccc(Nc2nccc(-c3cc4ccccc4s3)n2)cc1)N1CCC(N2CCCC2)CC1	binding, competition with immobilised ligand	1 µM	62%
Cc1nc(Nc2ncc(C(=O)Nc3c(C)cccc3Cl)s2)cc(N2CCN(CCO)CC2)n1	cell-free assay, competition with immobilised ligand	10 µM	0%
Cc1cnn2ncc(-c3ccnc(N(C)C)n3)c2c1	binding	1 µM	100%
CS(=O)(=O)CCNCc1ccc(-c2ccc3ncnc(Nc4ccc(OCc5cccc(F)c5)c(Cl)c4)c3c2)o1	cell-free assay, competition with immobilised ligand	0.1 µM	100%

SMILES	assay	conditions	remaining binding
Cc1c(NC(=O)c2cc(C(N)=O)nc3cc(F)ccc23)c(C(F)(F)F)nn1Cc1ccc(C#N)cc1	cell-free assay, competition with immobilised ligand	1 µM	71%
COc1cnc(Nc2cccc(S(N)(=O)=O)c2)nc1N1CCN(c2ccccc2)C(=O)C1	binding, competition with immobilised ligand	1 µM	100%
C=CC(=O)N1CCC(C(=O)NCC(=O)N2CCN(c3nc(-c4cnc(N)nc4C(F)F)nc(N4CCOCC4)n3)CC2)CC1	binding, competition with immobilised ligand	1 µM	100%
O=C(NC[C@@H]1[C@H]2CN(C(=O)OCc3cc(C(F)(F)F)cc(C(F)(F)F)c3)C[C@@H]12)c1ccc2[nH]nnc2c1	cell-free assay, competition with immobilised ligand	1 µM	100%
C[C@@H](c1ccc(-n2cnc3c(N)ncnc32)cc1)N1CCc2nn(C)c(Cc3ccccc3)c2C1=O	binding, competition with immobilised ligand	0.1 µM	82%
CNC(=O)[C@@H]1CC[C@@H](n2c(-c3ccc4cnccc4c3)nc3ccc(C(=O)NCc4cccc(C(N)=O)c4)cc32)C1	binding, competition with immobilised ligand	1 µM	100%
CN1CC[C@H](c2c(O)cc(O)c3c(=O)cc(-c4ccccc4Cl)oc23)[C@H](O)C1	cell-free assay, competition with immobilised ligand	0.1 µM	100%
C[C@H]1CCN(c2nccc(-c3cnn4ncccc34)n2)C1	binding	1 µM	100%
Cc1cc(C)c(-n2ccn3nc(-c4cccnc4)cc23)cc1NC(=O)c1cc(C#N)cc(S(F)(F)(F)(F)F)c1	cell-free assay, competition with immobilised ligand	0.1 µM	83.6%
COc1cc2ncnc(Nc3ccc(F)c(Cl)c3)c2cc1OCCCN1CCOCC1	cell-free assay, competition with immobilised ligand	0.1 µM	100%
Cn1nc(C(F)(F)F)cc1-c1cnc(N2CCc3cc(S(=O)(=O)Nc4c(F)cc(Cl)cc4F)cc(N4CCCC4=O)c32)nc1	cell-free assay, competition with immobilised ligand	1 µM	100%
Cc1c(-c2ccccc2)oc2c(C(=O)OCCN3CCCCC3)cccc2c1=O	cell-free assay, competition with immobilised ligand	10 µM	94%
Cc1nc(Cc2cccc(C(F)(F)F)c2)sc1-c1ccc(C(N)=O)nc1	cell-free assay, competition with immobilised ligand	1 µM	100%
c1cncc(-c2cccc(Nc3nccc(NC4CCCCC4)n3)c2)c1	binding, competition with immobilised ligand	10 µM	43%
C[C@@H]1CN(c2cc(-c3n[nH]c4ccc(OC5(C)CC5)cc34)ncn2)C[C@H](C)O1	cell-free assay, competition with immobilised ligand	0.1 µM	79%
Cc1cnc(Nc2ccc(C(=O)N3CCC(N4CCCC4)CC3)cc2)nc1-c1cc2ccccc2s1	binding, competition with immobilised ligand	1 µM	10%
